Assays:
Type in all cases: functional
[1] = system: HL-60; assay: Cytotoxicity in human HL60 cells assessed as reduction in cell growth incubated for 72 hrs by neutral red staining based colorimetry; conditions: HL-60, 72 h
Method in brief: (§1)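 Cells grown in D-MEM with 10% fetal calf serum, 2 mM L-glutamine, penicillin G, streptomycin and gentamicin, seeded at 3 × 10^3 cells per mL. Compound stocks in DMSO/H2O (1/9). Exposure 72 h at 37 °C in air/CO2 (95:5). Living cells stained with neutral red, optical density read at 540 nm. Run in triplicate. IC50 taken as concentration inhibiting growth to 50% of untreated control.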

[2] = system: Lu1; assay: Cytotoxicity in human Lu1 cells assessed as reduction in cell growth incubated for 72 hrs by neutral red staining based colorimetry; conditions: Lu1, 72 h; method in brief: as §1
[3] = system: KB; assay: Cytotoxicity in human KB cells assessed as reduction in cell growth incubated for 72 hrs by neutral red staining based colorimetry; method in brief: as §1
[4] = system: HeLa; assay: Cytotoxicity in human HeLa cells assessed as reduction in cell growth incubated for 72 hrs by neutral red staining based colorimetry; method in brief: as §1
[5] = system: HepG2; assay: Cytotoxicity in human HepG2 cells assessed as reduction in cell growth incubated for 72 hrs by neutral red staining based colorimetry; conditions: HepG2, 72 h; method in brief: as §1
[6] = system: MCF7; assay: Cytotoxicity in human MCF7 cells assessed as reduction in cell growth incubated for 72 hrs by neutral red staining based colorimetry; conditions: MCF7, 72 h; method in brief: as §1

Row | SMILES | IC50 [1] [µM] | IC50 [2] [µM] | IC50 [3] [µM] | IC50 [4] [µM] | IC50 [5] [µM] | IC50 [6] [µM]
1 | CO[C@@H](C(=O)N[C@H]1CC[C@@H](O)CNC1=O)[C@H](O)[C@@H](O)[C@H](O)/C=C/C(C)(C)C | > 150 | 23.4 | 62.6 | > 150 | > 150 | 23.4
2 | CO[C@@H](C(=O)N[C@@H]1CCCCNC1=O)[C@H](O)[C@@H](O)[C@H](O)/C=C/C(C)(C)C | 5.3 | 0.5 | 1.1 | 2.1 | 1.1 | 0.2
3 | CO[C@@H](C(=O)N[C@@H]1CC[C@@H](O)CNC1=O)[C@H](O)[C@@H](O)[C@H](O)/C=C/C(C)(C)C | 12.1 | 17.2 | 5.1 | 15.4 | 21.3 | 165
4 | CO[C@@H](C(=O)N[C@H]1CCCCNC1=O)[C@H](O)[C@@H](O)[C@H](O)/C=C/C(C)(C)C | 83.3 | 4.3 | 21 | 60.7 | 21.1 | 1.3
5 | CO[C@@H](C(=O)N[C@@H]1CC[C@H](O)CNC1=O)[C@H](O)[C@@H](O)[C@H](O)/C=C/C(C)(C)C | > 150 | 36.3 | 23.7 | > 150 | 138 | 80.4
6 | CO[C@@H](C(=O)N[C@@H]1CCCCNC1=O)[C@@H]1OC(C)(C)O[C@H](/C=C/C(C)(C)C)[C@@H]1O | > 150 | > 150 | > 150 | > 150 | > 150 | > 150
7 | CO[C@@H](C(=O)N[C@H]1CC[C@H](O)CNC1=O)[C@H](O)[C@@H](O)[C@H](O)/C=C/C(C)(C)C | > 150 | 10 | 19.8 | > 150 | 103 | 144
8 | CO[C@@H](C(=O)N[C@H]1CCCCNC1=O)[C@@H]1OC(C)(C)O[C@H](/C=C/C(C)(C)C)[C@@H]1O | > 150 | > 150 | > 150 | > 150 | > 150 | > 150
9 | Cc1c2ccncc2c(C)c2c1[nH]c1ccccc12 [ELLIPTECINE] | 2 | 1.6 | 1.2 | 1.6 | – | 2.4

— ChEMBL document CHEMBL4138067, “Design, synthesis and cytotoxicity of bengamide analogues and their epimers” (Medchemcomm, 2017)
